Laboratory results as given in ChEMBL document CHEMBL4266025, “Stereoselective Synthesis of the Isomers of Notoincisol A: Assigment of the Absolute Configuration of this Natural Product and Biological Evaluation” (J Nat Prod, 2018).
Calls of active or inactive are those of the source. No cut-off for these calls is given here.

Key:
[1] = target: T1, Peroxisome proliferator-activated receptor gamma (Homo sapiens) (UniProt P37231); test: Transactivation of human full length PPARgamma expressed in HEK293 cells up to 3 uM after 18 hrs by luciferase reporter gene based luminescence assay; assay type: cell-based
T1 sequence (whole entry): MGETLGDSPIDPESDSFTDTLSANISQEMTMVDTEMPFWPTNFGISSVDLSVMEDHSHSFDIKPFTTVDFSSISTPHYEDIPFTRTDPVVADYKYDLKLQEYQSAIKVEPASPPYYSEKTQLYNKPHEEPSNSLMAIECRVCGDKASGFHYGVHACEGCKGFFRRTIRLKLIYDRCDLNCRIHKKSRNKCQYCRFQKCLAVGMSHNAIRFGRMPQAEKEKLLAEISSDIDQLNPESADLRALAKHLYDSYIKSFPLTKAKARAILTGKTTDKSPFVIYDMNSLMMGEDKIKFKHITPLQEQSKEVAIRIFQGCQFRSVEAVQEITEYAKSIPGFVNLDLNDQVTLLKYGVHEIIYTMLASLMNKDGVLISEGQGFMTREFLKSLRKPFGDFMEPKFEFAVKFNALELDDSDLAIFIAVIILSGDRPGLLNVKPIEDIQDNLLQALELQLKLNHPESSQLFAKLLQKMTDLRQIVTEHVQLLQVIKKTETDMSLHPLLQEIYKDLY
Method in brief: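 HEK293 cells transfected for 6 h with full-length human PPARγ, a PPRE-firefly luciferase reporter and pEGFP-N1 (internal control). Cells reseeded in serum-free DMEM, dosed at 0.1–30 μM in DMSO and incubated 18 h. Luciferase/EGFP ratio expressed as fold induction over 0.1% DMSO; pioglitazone 5 μM as positive control. EC50 from a variable-slope sigmoidal fit.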

[2] = target: GABA-A receptor; alpha-1/beta-2/gamma-2 (Homo sapiens) (UniProt P14867+P47870+P18507); test: Positive allosteric modulation of GABAA receptor alpha1beta2gamma2 (unknown origin) expressed in Xenopus laevis oocytes assessed as GABA-stimulated current amplitude at 1 to 10 uM incubated for 120 secs by electrophysiological method relative to control; assay type: cell-based
Method in brief: (§1)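 Two-electrode voltage clamp on Xenopus oocytes injected with subunit mRNA mixtures (α1β3 or α1β2γ2). Compounds at 1 and 10 μM, diluted into measurement buffer, co-applied with GABA at EC3-5, EC20, EC50 and EC80. Result taken as enhancement of the GABA-elicited current.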

Oocyte = test: Induction of current amplitude in Xenopus laevis oocytes after […] by electrophysiological method; assay type: functional, cell-based
[3] = target: GABA-A receptor alpha-1/beta-3 (Homo sapiens) (UniProt P14867+P28472); test: Positive allosteric modulation of GABAA receptor alpha1beta3 (unknown origin) expressed in Xenopus laevis oocytes assessed as GABA-stimulated current amplitude at 1 to 10 uM up to 120 secs by electrophysiological method; assay type: cell-based; method in brief: as §1
HEK293 = test: Cytotoxicity against HEK293 cells assessed as decrease in cell viability at 10 uM after 24 hrs by resazurin based assay; details: human, hek293, 24 h
Method in brief: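 HEK293 cells seeded at 4 × 10^4 cells/well, grown overnight, then exposed to compound at 0.3, 1, 3, 10 and 30 μM for 24 h. Resazurin (10 μg/mL in PBS) added for 4 h at 37 °C. Resorufin fluorescence read at 535 nm excitation/590 nm emission as the viability measure.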

| SMILES | Activity [1] | fold change (FC) [2] | Activity (Oocyte) | Activity [3] | Activity (HEK293) |
| --- | --- | --- | --- | --- | --- |
| C=C[C@@H](O)C#CC#C[C@@H](/C=C\CCCCCCC)OC(=O)/C=C/c1ccc(O)c(OC)c1 | inactive | 4 | Active | Active |  |
| CCC[C@@H](O)CC/C=C/C=C/C#CC#CCCCO [DIHYDROOENANTHOTOXIN] | inactive |  |  |  | Toxic |
| CCC[C@@H](O)/C=C/C=C/C=C/C#CC#CCCCO [CICUTOXIN] | inactive |  |  |  | Toxic |
| C=C[C@H](O)C#CC#C[C@@H](/C=C\CCCCCCC)OC(=O)/C=C/c1ccc(O)c(OC)c1 | inactive | 4 | Active | Active |  |
| C=CC(O)C#CC#CC(/C=C\CCCCCCC)OC(=O)/C=C/c1ccc(O)c(OC)c1 (stereo not drawn) | inactive |  |  |  | Toxic |
| C=C[C@H](O)C#CC#C[C@H](/C=C\CCCCCCC)OC(=O)/C=C/c1ccc(O)c(OC)c1 | inactive | 4 | Active | Active |  |
| C=C[C@H](O)C#CC#C[C@@H](O)/C=C\CCCCCCC | inactive |  |  |  | Toxic |
| C=C[C@@H](O)C#CC#C[C@H](/C=C\CCCCCCC)OC(=O)/C=C/c1ccc(O)c(OC)c1 |  | 4 | Active | Active |  |
